# Bioassay records as filed in PubChem.
# Dynein cargo inh: dynein cargo transport inhibition | 3617.4 mouse cells, GR-EGFP nuclear translocation imaging; test concentration mostly 20 µM; stimulated with dexamethasone, 1 µM; active compounds read low | z-score, hits read low | 220,000 compounds, 0.47% hits | AID 1381;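 active = plate z-score of nuclear minus cytoplasmic receptor signal below a set negative limit, without overly bright fluorescence or cell loss, cut at about -3.5 in these data, passing the limit was not always enough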;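 also: z-score of nuclear minus cytoplasmic ring GR-EGFP intensity difference per well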
#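 Also added: dexamethasone, 1.0 µM final. Medium: tet-free, stripped-serum medium. Detection: fixed, Hoechst-stained cells imaged at 10x for EGFP. Read-out: nuclear-to-cytoplasmic GR-EGFP distribution per well. Times: induction 48 h, compound 1 h, agonist 30 min.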
# bCat KO growth: beta-catenin-lacking colon tumor cell growth suppression. HCT116 beta-catenin knockout viability, CellTiter-Glo, 60 h; active compounds read low. viability, % at 10 µM. 140,000 compounds, 1.5% hits. AID 818;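 active = viability at or under a set limit, the compound median less 4 SD, cut at about 6% in these data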
# Autophagy HCS: modulators of autophagy; MEF GFP-LC3 puncta imaging; test concentration mostly 10 µM; 190,000 compounds, 0.98% hits; calls only at 10 µM (by protocol);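 active = percentage of spot-positive cells more than 3 SD above its plate mean, without a fluorescence outlier flag or 80% toxicity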
# HCT116 PTEN-null: growth suppressors of cells with PTEN tumor suppressor deletion; HCT116 PTEN-null viability, CellTiter-Glo, 60 h; active compounds read low; viability, % at 10 µM; 140,000 compounds, 1.2% hits;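 active = viability at or below a set limit, 4 SD under the median of all tested compounds, cut at about 3.7% in these data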;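 also: PTEN knockout HCT116 line with beta catenin targeted HCT116 as companion control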
# L major viab: Leishmania major promastigote growth inhibition; Leishmania major promastigotes, resazurin fluorescence viability; inhibition, % at 10 µM; 200,000 compounds, 9% hits; AID 1063; in the data active = inhibition above about 50%;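 also: promastigotes grown with compound for 44 hours at 28 °C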
# Numbers stand for hits; 0 = inactive; - = not tested or not shown; + = active, no number. An excerpt weighted towards active compounds, which were near 9.2% of everything screened.
SMILES,Dynein cargo inh,bCat KO growth,Autophagy HCS,HCT116 PTEN-null,L major viab
COc1ccc(Nc2ncc(C(=O)N3CCN(Cc4ccccc4)CC3)c3ccccc23)cc1,0,3.9,0,3.4,0
Cc1ccc(NC(=O)c2ccc(OC(=O)C(C)Oc3ccc(Cl)cc3C)cc2)cc1 (stereo not drawn),0,0,0,0,0
COc1ccc2cc(/C=N/NC(=O)c3ccc(CN(c4cccc(Cl)c4Cl)S(C)(=O)=O)cc3)c(Cl)nc2c1,0,0,0,0,80.5
O=C(O)C1CN(C(=O)c2cccc(Br)c2)C1,0,-,0,-,0
c1ccc(COc2ccccc2CNc2nn[nH]n2)cc1,0,-,0,-,0
Cc1cccc(NC(=O)CCN2C(=O)c3ccccc3C2=O)n1,0,0,+,0,0
CCN(CC)S(=O)(=O)c1cccc(NC(=O)c2cncc(Br)c2)c1,0,-,0,-,99
O=C(NCc1cccc(Cl)c1)c1ccc(S(=O)(=O)Nc2cccc(C(F)(F)F)c2)cc1,0,0,0,0,64.4
CSc1nc2ccc(NS(=O)(=O)c3c(Cl)cccc3Cl)cc2s1,0,0,0,0,0
Cc1c(C(=O)Nc2ccc3c(c2)OCCO3)sc2nc(-c3ccccc3)cn12,0,0,0,0,56
CCC(=O)c1ccc(/C=C/c2nc3ccccc3n2C)o1,0,-,0,-,0
CCCCCCOC(=O)c1ccc(NC(=O)c2cc(OC)c(OC)c(OC)c2Br)cc1,0,0,0,0,0
Nc1c2c(nc3ccn(Cc4ccccc4)c(=O)c13)CCC2,0,0,0,0,89
Cc1ccc(C(=O)NNC2=NC(C)(C)Cc3ccccc32)cc1,0,-,-,-,-
O=C(CCNc1ccc(Br)cc1)c1cccc([N+](=O)[O-])c1,0,-,0,-,88
COc1c(F)c(F)c(C(=O)Nc2ccccc2N2CCN(C(C)=O)CC2)c(F)c1F,0,0,0,0,0
CC1CN(Cc2ccccc2)c2nc3c(c(=O)[nH]c(=O)n3C)n2C1 (stereo not drawn),0,-,-,-,-
O=C(Nc1ccccc1)c1ccc(NC2CCCCC2)c(S(=O)(=O)N2CCOCC2)c1,0,0,0,0,61.1
c1ccc(COc2ccc(OCCCCN3CCCCC3)cc2)cc1,0,0,+,0,100.4
CN(C)c1ccc(C2CC(c3ccccc3)=Nc3nc(-c4ccccc4)cn32)cc1 (stereo not drawn),0,0,0,0,91
COc1ccccc1-c1ccc(=O)n(CC(=O)NCc2cccs2)n1,0,-,0,-,0
Cc1cc(C)c(C#N)c(SCc2c(F)cccc2[N+](=O)[O-])n1,0,0,0,0,0
CCOC(=O)C1(Cc2ccc(Cl)cc2)CCN(C(=O)c2cnc(C)cn2)CC1,0,-,-,-,-
CN(CCOc1cccc(C(F)(F)F)c1)Cc1ccccc1,0,-,0,-,0
O=C(CNS(=O)(=O)c1ccc(Br)s1)NCC1COc2ccccc2O1 (stereo not drawn),0,0,0,0,59.4
SMILES,Dynein cargo inh,bCat KO growth,Autophagy HCS,HCT116 PTEN-null,L major viab
COc1ccc(NC(=O)Cc2ccc(C)cc2)c([N+](=O)[O-])c1,0,0,0,0,91
COC(=O)c1[nH]c2ccc(C)cc2c1NC(=O)C(C)N1CCN(C2CCCCC2)CC1 (stereo not drawn),0,0,0,0,0
O=C(Nc1nnc(SCC(=O)N2CCCc3ccccc32)s1)c1cccc2ccccc12,0,0,0,0,95.6
COc1ccccc1NC(=O)c1ccc(-c2ccc(Br)cc2)o1,0,0,0,0,0
O=C(Nc1ccccc1)c1ccc(-c2ccc(Br)cc2)o1,0,0,0,0,0
NC(=S)N=Nc1c(O)[nH]c2c(Br)cc(Br)cc12,0,-,0,-,0
CC(=O)Nc1ccc(N(C(=O)Cn2nnc3ccccc32)C(C(=O)NC2CCCC2)c2ccc(O)c(O)c2)cc1 (stereo not drawn),0,-,0,-,0
O=C(O)c1ccccc1C(=O)Nc1cccc([N+](=O)[O-])c1,0,-,-,-,-
O=C1CC(C(=O)O)S/C(=N\NC(=O)c2ccc(F)cc2)N1 (stereo not drawn),0,0,0,0,73
CC(C)N1CCC2(CC1)N=C(c1ccc3c(c1)OCO3)CC(c1cc(Cl)ccc1O)N2 (stereo not drawn),0,2.5,0,2.9,100
CCOC(=O)CN/C=C(\C#N)c1ccccc1,0,0,0,0,0
Cc1ccc(C)c(N2CCN(C(=O)c3ccc(Cn4c(=O)[nH]c5ccccc5c4=O)cc3)CC2)c1,0,0,0,0,98.0
CC(=O)c1c(C)[nH]c(C(=O)OCC(=O)N(C)C)c1C,0,0,0,0,0
COc1ccc2c(c1)c1ncnc(N3CCN(Cc4ccc5c(c4)OCO5)CC3)c1n2C,0,0,0,0,0
Cc1ccc2[nH]c(=O)c(CN(CC3CCCO3)S(=O)(=O)c3c(C)ccc4nsnc34)cc2c1 (stereo not drawn),0,0,0,0,95.0
Cc1cc(C)nc(-n2nc(C)cc2NC(=O)c2cccc(S(=O)(=O)N3CCCCC3)c2)n1,0,0,0,0,72
COc1ccc2c(-c3ccccc3)cc(SC(C)C(N)=O)nc2c1 (stereo not drawn),0,-,0,-,81
CCOC(=O)C1=C(c2ccccc2)Nc2ncnn2C1c1cc(OC)ccc1OC (stereo not drawn),0,0,0,0,100
Cc1c(C(=O)OCC(=O)NCc2ccc3c(c2)OCO3)cccc1[N+](=O)[O-],0,0,0,0,0
Clc1ccc(SCCCCN2CCNCC2)cc1,0,0,0,0,100.2
Cc1ccc(NC(=O)c2ccc(NCCCN3CCOCC3)c([N+](=O)[O-])c2)cc1Cl,0,0,0,0,99
CCN(CC)S(=O)(=O)c1cccc(C(=O)Nc2cc(C)cc(C)c2)c1,0,0,0,0,0
COC(=O)C1=C(SC)N(c2ccccc2)C(c2ccccc2)CC1=O (stereo not drawn),0,0,0,0,0
CCn1c(=O)cc(SCC(=O)NCc2ccco2)c2ccccc21,0,0,+,0,0
COc1ccc(NC(=O)COc2ccc(C)cc2)c([N+](=O)[O-])c1,0,-,0,-,0
SMILES,Dynein cargo inh,bCat KO growth,Autophagy HCS,HCT116 PTEN-null,L major viab
Cc1ccc(NC(=O)CSc2cccc[n+]2[O-])c([N+](=O)[O-])c1,0,-,0,-,0
Cc1ccc2nc(-c3ccc(NC(=O)c4ccco4)cc3)[nH]c2c1,0,0,0,0,0
O=c1[nH]c(N/N=C/c2ccccc2)nc2ccccc12,0,0,0,0,58
CCOC(=O)c1ccc(NC(=O)CN(Cc2ccc(Cl)cc2)S(C)(=O)=O)cc1,0,0,0,0,100
CCOC(=O)C1(CC2CC2)CCN(C(=O)c2cccnc2C)CC1,0,-,0,-,0
Cc1cc(=O)[nH]c(N=N/C(=N/Nc2ccccc2C)c2ccccc2)n1,0,0,0,3.6,98.0
Cc1ccc(C2C(C#N)=C(N)Oc3cc(C)oc(=O)c32)o1 (stereo not drawn),0,-,0,-,100
CC(C)n1nnnc1-c1cc(Cl)cc(Cl)c1,0,0,0,0,0
O=S(=O)(NCCCN1CCOCC1)c1ccc2ccccc2c1,0,-,0,-,91
O=C1Nc2ccc(Br)cc2C1=Nc1ccc(-c2nnc3n2CCCCC3)cc1,0,0,0,0,74
Cc1nc(C)n(CC(=O)N2CCCC(C(=O)c3ccc(C(F)(F)F)cc3)C2)n1 (stereo not drawn),0,-,0,-,0
O=C(CCNc1ccccc1)c1cccc([N+](=O)[O-])c1,0,0,0,0,96
Cn1c(SCC(=O)NCc2ccco2)nnc1-c1c[nH]c2ccccc12,0,0,0,0,0
CNc1ccccc1C(C)(C)c1ccn[nH]1,0,-,0,-,0
